# NR1D1 modulator – modulators of Rev-erb alpha DNA binding, primary screen, biochemical, FITC-DNA, fluorescence polarization, uHTS | Nuclear receptor subfamily 1 group D member 1 (Homo sapiens), P20393 | Rev-erbα–FITC-DNA binding, 90 min | activity, % at 10 µM | actives 0.79% (n = 370,000) | AID 1259318, 2017;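 active means activity above about 14%, limit read from the data; passing the limit was not always enough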;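 further: 0% = DMSO wells with 35 nM protein and 100% = DMSO wells with 750 nM protein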
# Rce1 inhib – yeast Rce1p protease inhibitors, primary screen, biochemical, fluorescence, cell-free homogeneous. CAAX prenyl protease 2 (Saccharomyces cerevisiae (strain ATCC 204508 / S288c)), Q03530. yeast membranes, quenched prenylated peptide cleavage fluorescence. calls only. actives 0.27% (n = 290,000). AID 2563, 2010;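 active means fall in fluorescence gain of 50% or more versus controls, with final raw signal at or below 3038400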;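 further: plate controls were neutral control wells for no effect and wells lacking membranes for full effect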
# Target sequence (Q03530 whole entry, looked up): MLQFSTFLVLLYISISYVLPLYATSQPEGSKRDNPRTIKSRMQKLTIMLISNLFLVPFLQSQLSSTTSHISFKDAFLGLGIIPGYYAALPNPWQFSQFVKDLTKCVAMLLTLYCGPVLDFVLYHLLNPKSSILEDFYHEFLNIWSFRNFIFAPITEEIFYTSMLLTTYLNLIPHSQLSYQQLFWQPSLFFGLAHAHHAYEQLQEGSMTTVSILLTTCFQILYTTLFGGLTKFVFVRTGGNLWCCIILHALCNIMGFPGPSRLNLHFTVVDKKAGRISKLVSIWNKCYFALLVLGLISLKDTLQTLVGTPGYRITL
# UCH37 DUB inh – inhibitors of human UCH37 deubiquitinase, primary screen, biochemical, Ub-AMC cleavage, fluorescence. inhibition, % (no concentration beside the values). actives 0.33% (n = 330,000). Ubiquitin carboxyl-terminal hydrolase isozyme L5 (Homo sapiens), Q9Y5K5. purified proteasome/UCH37;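 active means mean inhibition over replicate wells above about 20%, limit read from the data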;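 further: 0% = compound-free wells with enzyme and 100% = wells lacking proteasome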
# Target sequence (Q9Y5K5 whole entry, looked up): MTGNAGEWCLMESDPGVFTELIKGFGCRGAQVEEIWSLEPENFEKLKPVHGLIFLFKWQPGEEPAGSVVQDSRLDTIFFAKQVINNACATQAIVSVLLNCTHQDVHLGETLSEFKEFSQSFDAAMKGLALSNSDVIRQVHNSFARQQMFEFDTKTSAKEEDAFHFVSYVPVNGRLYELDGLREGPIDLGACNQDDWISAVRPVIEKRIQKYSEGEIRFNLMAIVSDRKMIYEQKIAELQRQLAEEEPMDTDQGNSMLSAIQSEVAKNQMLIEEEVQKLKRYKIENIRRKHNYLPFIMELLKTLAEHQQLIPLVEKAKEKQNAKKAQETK
#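 system = Proteasome-associated human UCH37 deubiquitinase | amount = 0.15 nM proteasome as dispensed | medium = pH 7.4 Tris-HCl (50 mM) with ovalbumin, ATP-MgCl2, DTT | incubation = 30 min preincubation with enzyme, 25 min cleavage at room temperature | detection = AMC fluorescence 355/460 nm | read-out basis = percent inhibition | controls = no-proteasome and no-compound wells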
# beta cell repl – inducers of MIN6 beta-cell proliferation, primary screen, ATP luminescence, uHTS; proliferation, % at 10 µM; actives 0.29% (n = 330,000); AID 2380, 2010; MIN6 cells proliferation, ATPlite luminescence, 48 h; cells starved in 0.2% serum; 100% = growth in 10% serum;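 active means compounds whose signal lies at least 3.5 SD above the mean of all wells on their plate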;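 further: 0% = DMSO-treated cells in low-serum medium and 100% = 10% serum control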
# Yeast superoxide – reduction of superoxide in aged yeast, primary screen, HTS; S. cerevisiae aged cells, superoxide DHE fluorescence; hits give low values; superoxide response (% of plate mean), % at 10 µM; actives 0.18% (n = 330,000);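 active means superoxide response under a set limit, about three screen SD below normal, cut at about 65% in these data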;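 further: yeast aged for seven days with compound at 30 °C before DHE staining; 100% = average MFI of all compound-treated wells on the plate with controls excluded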
# PG9 binder – binders of HIV-1 gp120 antibody PG9, primary screen, biochemical, TR-FRET. actives 0.43% (n = 360,000). TR-FRET gp120-PG9 antibody binding. inhibition, % at 6.7 µM. AID 624416, 2012; in the data active means inhibition above about 8.5%
# Rev-erbA confirm – modulators of Rev-erb alpha DNA binding, confirmation, biochemical, FITC-DNA, fluorescence polarization, single point. shares compounds with NR1D1 modulator. 90 min. activation, % at 25 µM. actives 61% (n = 3,000);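 active means activation at or above a set limit, or at least 3 SD above the negative control mean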;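 further: 0% = 35 nM protein with DMSO and 100% = 750 nM protein high control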
# RORg DNA counter – modulation of RORgamma DNA binding, dose response, counter-screen for Rev-erb alpha modulator project, biochemical, fluorescence polarization, FITC-DNA; purified RORgamma protein-FITC-DNA binding; IC50, µM; shares compounds with NR1D1 modulator; actives 8% (n = 910);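 active means Compounds whose fitted half-maximal concentration for disrupting protein-DNA binding is below 10 micromolar; the record names Rev-erb in its text, so the target is in doubt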
# The depositor's hits bear a star; i = inactive; . = not tested or not shown; + = active, no number; ! = a repeat was not active. Shown are actives, neighbours in structure and some others; about 1.9% of the full set was active somewhere.
SMILES,NR1D1 modulator,Rce1 inhib,UCH37 DUB inh,beta cell repl,Yeast superoxide,PG9 binder,Rev-erbA confirm,others
Cn1c(=O)c2sccc2n(CC(=O)NCCC2=CCCCC2)c1=O,-2,.,.,7,97,-2,.,
COc1ccccc1-n1cnc2sc(-c3ccccc3)cc2c1=O,20*,i,1,0,105,1,5,
Cn1cc(/C=C2\SC(=O)NC2=S)c2ccccc21,27*,i,7,-6,92,-9,17,
Cc1csc2nc(NC(=O)c3ccccc3)sc(=O)c12,24*,i,-68,-3,95,0,16,
COc1ccccc1CNC(=O)COC(=O)c1ccco1,-8,.,1,1,108,-1,.,
COc1ccc(-n2nc(C(=O)NCC(=O)Nc3cccc(Cl)c3)c3ccccc3c2=O)cc1,82*,i,-46,2,106,1,39*,RORg DNA counter=>40
COc1ccc(C(=O)NN=Cc2ccc(OC)c(COc3ccccc3Br)c2)c(OC)c1,.,.,2,.,.,.,.,
O=C(Nc1ccc(Br)cc1F)c1ccc2nsnc2c1,31*,i,-11,0,107,1,22*,
COc1cc2nc(-c3ccccc3)nc(N3CCCC3)c2cc1OC,42*,i,-14,.,.,-3,25*,
Cc1ccc(C=NNC(=O)c2cccs2)s1,.,.,2,.,.,.,.,
CCOc1cccc2cc(C(N)=O)c(=NCc3ccccc3)oc12,48*,i,0,-2,92,-3,17*,
O=C(NN=Cc1ccccc1[N+](=O)[O-])c1cnccn1,.,.,7,.,.,.,.,
CC(=NNC(=O)c1ccc(-c2ccccc2)cc1)c1cc(O)cc(O)c1,.,.,-1,.,.,.,.,
O=C(NN=Cc1ccc(N2CCOCC2)cc1)C1COc2ccccc2O1 (stereo not given),.,.,-195,.,.,.,.,
Cc1ccc(OCC(=O)Nc2ccc(Cl)cc2)c(-n2nc3ccccc3n2)c1,69*,i,-10,-2,106,0,10,
CCOc1cccc2cc(C(N)=O)c(=N)oc12,-6,.,-2,1,.,0,.,
CCN1C(=O)/C(=C\N2CCN(c3ccc(F)cc3)CC2)SC1=S,213*,i,-2,-4,127,4,251*,RORg DNA counter=i
CCOC(=O)COc1ccc2c(C#N)c3ccccn3c2c1,2,i,-89,.,.,-4,.,
O=Cc1sc(=NS(=O)(=O)c2ccccc2)n(CCCCl)c1Cl,.,.,1,.,.,.,.,
O=S(=O)(c1ccc(Br)cc1)N1CCN(c2cc(-c3ccccc3)nc3ncnn23)CC1,30*,i,-6,-4,105,.,26*,
COc1ccc(-c2nc3c(c(=O)c4ccccc4n3C)c(=O)n2Cc2ccccc2)cc1,48*,i,3,-2,95,1,50*,RORg DNA counter=>40
O=C(Nc1nnc(-c2ccc(Br)cc2)o1)c1cccc(N2C(=O)CCC2=O)c1,18*,i,2,-1,105,-2,0,
COc1ccc(C=NNC(=O)c2nonc2C)cc1,.,.,1,.,.,.,.,
Cn1c(/C(C#N)=C(\O)c2ccc(Br)s2)nc2ccccc21,39*,i,-68,-2,132,-56,8,
CN(C)c1ccc(C=NN2C(=O)CSC2=S)c(Cl)c1,22*,.,.,.,.,-2,-3,
SMILES,NR1D1 modulator,Rce1 inhib,UCH37 DUB inh,beta cell repl,Yeast superoxide,PG9 binder,Rev-erbA confirm,others
COc1ccc(CC(=O)Nc2ccc(-c3cn4cccc(C)c4n3)cc2)cc1OC,-6,i,-4,1,101,-1,.,
COc1ccc(Cn2c(-c3ccccc3C)nc3c(c(=O)c4ccccc4n3C)c2=O)cc1,45*,i,3,-1,69,2,2,
Cc1nc(N2CCN(c3ccccn3)CC2)c2c(C)c(C(=O)Nc3c(C)cc(Br)cc3C)sc2n1,28*,i,-10,-4,101,-2,-12,
Cn1c(=O)c(Nc2ccc(O)cc2)c2c3c(cccc31)C(=O)c1ccccc1-2,175*,i,9,-4,106,-1,157*,RORg DNA counter=>40
CSc1ccc(SC2CN(Cc3ccc(C)cc3)S(=O)(=O)C2)cc1 (stereo not given),25*,.,.,.,.,2,28*,RORg DNA counter=>40
Cn1cc(CNC(=O)c2cc(-c3ccc(Br)cc3)nc3ccccc23)cn1,1,i,-8,-2,110,-1,.,
O=[N+]([O-])c1ccc(O)c(C=NNc2nn[nH]n2)c1,.,.,7,.,.,.,.,
CCc1ccc(C=NNC(=O)Cc2cccn2C)cc1,.,.,4,.,.,.,.,
COc1ccccc1-c1nnc(NC(=O)c2ccc(S(=O)(=O)N(C)C)cc2)o1,0,i,3,-2,90,-2,.,
CCOc1cc(C=NNc2nc(-c3cccc(S(=O)(=O)N4CCCC4)c3)cs2)ccc1O,.,.,-82,.,.,.,.,
Cn1ncc(Br)c1C(=O)NN=Cc1ccc(OS(=O)(=O)c2ccccc2)cc1,.,.,0,.,.,.,.,
COc1cc(C=NNC(=O)CN2CCCCC2)ccc1OCc1ccc(Br)cc1,.,.,3,.,.,.,.,
COc1ccc(OC)c(C(C)=NNC(=O)c2cc3cc(Cl)ccc3n2C)c1,.,.,4,.,.,.,.,
CN1CCc2c(sc(N)c2C(=O)O)C1,-1,i,-13,-3,88,-1,.,
O=c1c(S(=O)(=O)c2ccc(Cl)cc2)cn(Cc2ccccc2F)c2ccc(F)cc12,6,i,6,-2,96,1,.,
CC(=NOC(=O)c1ccc(F)cc1)c1sc(-c2ccc(Cl)cc2)nc1C,.,.,-119,.,.,.,.,
CCOC(=O)c1sc(NC(=O)CC)nc1C,1,i,1,-1,95,-2,.,
Cc1ccc(-c2nc3c(c(=O)c4ccccc4n3C)c(=O)n2-c2ccc(F)cc2)cc1,69*,i,5,-1,105,-1,43*,RORg DNA counter=2.7*
O=C1CN(c2nc(-c3ccccc3)c3ccccc3n2)c2ccccc2N1,34*,i,-14,0,122,1,15,
Cc1cccc(CCNc2nc3ccccc3n3nnnc23)c1,44*,i,-67,-4,108,0,15,
COC(=O)c1sccc1NN=Cc1ccc(OC)c(OC)c1OC,.,.,-23,.,.,.,.,
COc1ccc(Cl)cc1Nc1nc(C)nc2c1oc1ccccc12,15*,+,-187,-6,115,0,23*,
